Most compounds without a hit are left out; they make up all but 3.7% or so of the library.
KCNQ1 act = potentiates or activates the human KCNQ1 potassium channel; CHO-K1 KCNQ1, thallium flux FluxOR fluorescence; active compounds read high; P51787; B-score at 10 µM; hit rate 0.35% among 310,000; AID 2648;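 active = fluorescence ratio B-score, a plate-corrected score, at least three library SD, with initial intensity B-score within 5 SD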
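Assay system: stable KCNQ1 CHO-K1 line; medium: assay buffer, equal DMSO in all wells; timing: 90 min dye loading and 20 min compound exposure, both at room temperature; technique: kinetic FluxOR thallium fluorescence, 10-s 1-Hz baseline, 110-s post-stimulus read; read-out basis: B score of baseline-normalized fluorescence ratio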
KCNK3 inh = human KCNK3 channel inhibition, primary screen. hit rate 0.84% among 340,000. CHO-KCNK3 thallium flux, FluxOR fluorescence; active compounds read low. B-score at 10 µM. O14649;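 active = B-score under library mean minus 4 SD, starting fluorescence ratio at most library mean plus 5 SD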;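 note: more negative B-score means stronger inhibition of thallium flux through KCNK3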
KCNQ1 inh = blocks the human KCNQ1 potassium channel. CHO-K1 KCNQ1, FluxOR thallium flux fluorescence; active compounds read high. B-score at 10 µM. hit rate 1.3% among 310,000;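 active = compounds whose thallium flux B-score, printed positive for inhibition, exceeds three library SD while starting fluorescence stays within three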;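 note: channel opened by potassium depolarization with thallium stimulus after 20 min compound exposure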
hERG rescue = hERG (human) protection from proarrhythmic block. Q12809. CHO-hERG, FluxOR thallium flux, dofetilide IC70 present. activation (rescue from dofetilide block), less the hit threshold, % at 10 µM. hit rate 0.51% among 310,000;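 active = activation above the mean of controls blocked by dofetilide plus 5 SD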;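 note: thallium influx through hERG after potassium depolarization seen as dye fluorescence rise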
KCNK9 inh = human KCNK9 channel inhibition; AID 488922; hit rate 1.2% among 310,000; HEK293 KCNK9, FluxOR thallium flux fluorescence; active compounds read low; Q9NPC2; B-score at 10 µM;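 active = ratio B-score over 3 SD below the library mean, with starting fluorescence within 5 SD of its mean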;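 note: negative B-score means less thallium flux so channel inhibition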
Kir21 block = inhibitors of mouse Kir2.1 inward-rectifier potassium channel | P35561 | HEK293-Kir2.1, FluxOR thallium flux fluorescence; active compounds read low | B-score at 10 µM | hit rate 0.85% among 310,000 | AID 1672;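 active = fluorescence ratio B-score at or below minus 3 SD of library scores, with starting-brightness B-score within 2 SD, cut at about -4.2 in these data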;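 note: channel flux triggered by added potassium and thallium sulfate stimulus; B-score of peak minus minimum fluorescence over baseline after thallium stimulus; more negative B-score means stronger Kir2.1 block with less thallium influx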
KCNQ1 block val = human KCNQ1 channel inhibition, validation assay; shares compounds with KCNQ1 inh; KCNQ1 cell line, FluxOR thallium flux fluorescence; inhibition, % at 10 µM; hit rate 93% among 1,600; AID 588353;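 active = primary screen active, with duplicate mean exceeding buffer control mean plus 3 SD of buffer wells, cut at about 28% in these data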;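 note: 0% = buffer control ratio and 100% = XE991 inhibitor control ratio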
CHO Tl flux = counter-screen for KCNQ1 inhibitors: effect in parental CHO cells. shares compounds with KCNQ1 inh. parental CHO-K1, FluxOR thallium flux fluorescence ratio; active compounds read low; zero means no signal rise above baseline. fluorescence ratio (Tl flux) at 10 µM. hit rate 21% among 1,600. AID 588366;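 active = mean of duplicate thallium-flux fluorescence ratios in parental host cells more than 5 SD below the buffer control mean, cut at about 0.38 in these data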;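 note: ratio is peak minus minimum fluorescence divided by baseline fluorescence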
KCNQ1 APC inh = blocks human KCNQ1 current in automated patch clamp. shares compounds with KCNQ1 inh. KCNQ1-CHO cells. calls only at 10 µM. hit rate 20% among 490;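 active = KCNQ1 current drop exceeding 3 SD of negative control wells, seen in both duplicate runs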;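 note: steady state current during a 2 s step from -80 to +40 mV; negative values mean current inhibition and positive values mean potentiation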
KCNQ2 inh = KCNQ1 inhibitor that also blocks rat KCNQ2 channel. shares compounds with KCNQ1 inh. KCNQ2 cells, FluxOR thallium flux fluorescence. inhibition, % at 10 µM. hit rate 71% among 1,600. AID 651746;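 active = mean percent inhibition of the KCNQ2 thallium signal more than 5 SD above the buffer-only control wells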;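 note: KCNQ2 expressed in CHO cells; 0% = buffer control wells and 100% = XE-991 inhibitor control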
KCNQ1 KCNE1 spec = selectivity of KCNQ1 inhibitors: inhibition of human KCNQ1/KCNE1 channel; shares compounds with KCNQ1 inh; KCNQ1/KCNE1 cells, FluxOR thallium flux fluorescence; inhibition, % at 10 µM; hit rate 77% among 1,600; AID 652147;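 active = mean percent inhibition of duplicate wells above the buffer-only control mean plus 3 SD of those controls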;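 note: 0% = buffer only wells and 100% = XE-991 inhibitor control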
Target sequence (P51787 whole entry, looked up): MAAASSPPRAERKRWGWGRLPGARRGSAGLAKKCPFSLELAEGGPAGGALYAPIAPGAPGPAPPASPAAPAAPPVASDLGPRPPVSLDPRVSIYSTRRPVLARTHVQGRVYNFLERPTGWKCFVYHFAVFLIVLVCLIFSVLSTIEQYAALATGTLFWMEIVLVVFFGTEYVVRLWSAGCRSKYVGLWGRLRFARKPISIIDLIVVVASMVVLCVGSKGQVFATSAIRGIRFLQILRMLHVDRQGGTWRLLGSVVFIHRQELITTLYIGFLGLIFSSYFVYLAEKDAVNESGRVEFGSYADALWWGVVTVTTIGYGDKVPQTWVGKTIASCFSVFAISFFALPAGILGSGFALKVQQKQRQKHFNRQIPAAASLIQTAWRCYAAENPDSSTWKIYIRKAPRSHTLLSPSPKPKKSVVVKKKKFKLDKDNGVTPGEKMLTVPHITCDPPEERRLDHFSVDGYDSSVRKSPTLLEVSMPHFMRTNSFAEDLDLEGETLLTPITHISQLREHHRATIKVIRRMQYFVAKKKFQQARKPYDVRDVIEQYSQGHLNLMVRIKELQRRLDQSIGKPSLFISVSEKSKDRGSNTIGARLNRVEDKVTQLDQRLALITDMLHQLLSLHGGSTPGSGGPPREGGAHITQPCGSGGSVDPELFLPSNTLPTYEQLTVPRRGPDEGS
* marks the source's active call; other numbers are inactive results; i = inactive; . = not tested or not shown; + = active, no number.

SMILES | KCNQ1 act | KCNK3 inh | KCNQ1 inh | hERG rescue | KCNK9 inh | Kir21 block | KCNQ1 block val | CHO Tl flux | KCNQ2 inh | KCNQ1 KCNE1 spec | others
Cc1cc(NC2CCCCC2)nc2ccccc12 | i | i | 6* | -18.6 | i | -0.68 | 57.5* | 0.45 | 59.0%* | 49.0%*
COC(=O)c1ccc2c(=O)n(-c3ccccc3)c(SCN3C(=O)c4ccccc4C3=O)nc2c1 | i | i | 6* | -7.6 | i | -0.47 | 87.0* | 0.513 | i | 65.5%*
COc1ccc(S(=O)(=O)C(C#N)c2nc3ccccc3nc2N2CCCC(C)C2)cc1 (stereo unspecified) | i | i | 9* | -12.9 | i | 0.01 | 124.5* | 0.441 | 106.0%* | 126.0%* | KCNQ1 APC inh=i
COc1ccc(C(=O)C2CCCN(Cc3cc(Cl)ccc3O)C2)c(OC)c1 (stereo unspecified) | i | i | 6* | -13.2 | i | 1.5 | 61.5* | 0.406 | 121.7%* | 85.5%*
CC(C)OCCCNC(=O)c1cc(S(=O)(=O)N2CCc3ccccc32)cn1C | i | i | i | -8.3 | i | 1.31 | . | . | . | .
COc1ccc(CC(=O)Nc2cccc(-c3nnc(-c4cccc(C)c4)o3)c2)cc1OC | i | i | 10* | -34.4 | i | 0.82 | 144.0* | 0.32* | 131.7%* | 97.5%*
CCCSc1nnc(NC(=O)Nc2ccc(F)cc2)s1 | i | i | 8* | -6.7 | i | -1.41 | 49.5* | 0.496 | 60.3%* | 37.0%*
COc1cc(OC)c2c(-c3ccccc3)cc(=O)oc2c1C(CCN1CCN(c2ccccc2)CC1)c1ccc(N(C)C)cc1 (stereo unspecified) | i | i | i | -13.8 | i | -0.45 | . | . | . | .
CC(=O)c1ccc(NC(=S)Nc2ccc(Br)c(Cl)c2)cc1 | i | i | 6* | -29.4 | i | -0.45 | 61.0* | 0.454 | i | i
CC1CCN(CC(O)COCCC23CC4CC(CC(C4)C2)C3)CC1 (stereo unspecified) | i | i | 7* | -8.7 | i | -1.64 | 72.5* | 0.376* | 79.0%* | 76.5%*
c1ccc2c(c1)OCC(CNc1ncnc3sccc13)O2 (stereo unspecified) | i | i | 12* | -18.1 | i | -0.92 | 106.5* | 0.422 | 97.0%* | 104.5%*
Cc1noc(C)c1C(=O)Nc1sc(C)c(-c2ccccc2)c1C#N | i | i | 9* | -12.7 | i | 0.03 | 107.0* | 0.416 | 80.7%* | 70.5%* | KCNQ1 APC inh=i
Cc1ccccc1Cc1c(C)nc2c(C(=O)NCc3ccc4c(c3)OCO4)cnn2c1C | i | i | i | -5.0 | i | 0.37 | . | . | . | .
Cc1cc(C)c(OCC(=O)Nc2nnc(C3CC3)s2)c(C)c1 | . | i | . | . | . | . | . | . | . | .
COc1ccc2nc(NC(=O)CN3C(=O)NC4(CCCCC4)C3=O)sc2c1 | i | i | i | -2.8 | i | 0.49 | . | . | . | .
O=C(NCc1ccco1)c1cccc(NS(=O)(=O)c2cccc(F)c2)c1 | i | i | i | -6.3 | i | -0.39 | . | . | . | .
Cc1cc(N2CCC(C)CC2)nc(NCc2ccccc2)n1 | i | i | 7* | -23.6 | i | -12.7* | 46.0* | 0.492 | i | i
O=C(O)CN1C(=O)c2ccc(C(=O)c3ccccc3)cc2C1=O | i | i | i | -4.7 | i | 1.46 | . | . | . | .
CN1CCN(C(=O)c2cc3nc(-c4ccc(Cl)cc4)cc(C(F)(F)F)n3n2)CC1 | i | i | i | -6.3 | i | 2.98 | . | . | . | .
O=C1c2ccccc2CC1(Cc1ccccc1)Cc1ccccc1 | i | i | 9* | -9.7 | i | 0.11 | 123.5* | 0.329* | 114.0%* | 164.5%*
COc1ccc(-c2csc(NC(=O)c3ccccc3NS(=O)(=O)c3ccc(F)c(F)c3)n2)cc1 | i | i | 6* | -30.5 | -6.78* | -0.67 | 63.5* | 0.528 | i | 91.5%*
O=C(c1ccc(NC(=S)Nc2ccc(Cl)c(Cl)c2)cc1)N1CCCC1 | i | i | 9* | -15.2 | i | -0.88 | 36.0* | 0.499 | i | i
CCN1C[C@@H]2[C@@H]3C(=O)N(Cc4ccccc4)C(=O)[C@@H]3[C@](C)(C1=O)N2C(=O)c1ccccc1 | . | i | . | . | . | . | . | . | . | .
Cc1cc(C)c(-c2cc(NC(=O)CSc3n[nH]c(N)n3)n(-c3ccccc3)n2)cc1C | i | i | 7* | -14.8 | i | 0.52 | 78.5* | 0.454 | 89.0%* | 127.5%*
COc1ccc2oc(C(=O)Nc3cccc(S(=O)(=O)N4CCOCC4)c3)c(C)c2c1 | . | i | . | . | . | . | . | . | . | .
SMILES | KCNQ1 act | KCNK3 inh | KCNQ1 inh | hERG rescue | KCNK9 inh | Kir21 block | KCNQ1 block val | CHO Tl flux | KCNQ2 inh | KCNQ1 KCNE1 spec | others
CCOC(=O)c1cc(-c2ccccc2C)nn1CC1CC(c2ccc(OC)cc2)=NO1 (stereo unspecified) | . | i | . | . | . | . | . | . | . | .
Cc1ccc(COC(=O)CCN=C2NS(=O)(=O)c3ccccc32)cc1 | i | i | i | -11.9 | i | 1.14 | . | . | . | .
FC(F)(F)c1cccc(CNC(=S)Nc2ccccc2)c1 | i | i | 8* | -12.6 | i | 0.75 | 46.0* | 0.491 | 82.0%* | i
c1ccc(Cn2nnc3c(N4CCN(Cc5ccc6c(c5)OCO6)CC4)ncnc32)cc1 | i | i | i | -9.9 | i | 0.87 | . | . | . | .
O=C(Nc1ccccc1)C1C(c2ccccc2)C1(Cl)Cl (stereo unspecified) | i | i | 14* | -11.5 | i | 0.16 | 102.0* | 0.433 | 101.0%* | 136.5%* | KCNQ1 APC inh=+
COc1ccc(C2c3[nH]c4ccccc4c3CCN2C(=O)Cc2nonc2C)c(F)c1 (stereo unspecified) | i | i | i | -14.8 | i | -1.2 | . | . | . | .
COc1ccc(Nc2nc(N3CCCCC3)c3ccccc3n2)cc1 | i | i | 14* | -28.2 | i | -1.14 | 139.0* | 0.402 | 103.0%* | 122.0%* | KCNQ1 APC inh=i
CC(=O)c1ccc(S(=O)(=O)N(C)CCCC(=O)N(C)Cc2c(F)cccc2Cl)cc1 | i | i | i | -8.1 | i | -0.06 | . | . | . | .
Fc1cccc(NC(=S)NC2CCCCCCC2)c1 | i | i | 8* | -6.7 | i | 0.55 | 105.0* | 0.466 | 74.7%* | 88.5%* | KCNQ1 APC inh=+
Cn1c(=O)c(C(=O)NCCc2ccccc2)c(O)c2ccccc21 | i | i | i | -1.6 | i | 0.1 | . | . | . | .
COc1ccc([C@H]2Cc3cc(O)cc(O)c3C(=O)O2)cc1O | . | i | . | . | . | . | . | . | . | .

Compound activity: PubChem BioAssay, Johns Hopkins Ion Channel Center
